# Compound activity (PubChem)
# This is a sample that favours compounds with a hit; in the whole collection about 2% have one here.
# HEK293 NFkB inh = inhibitors of the PMA/ionomycin-induced NF-kB reporter in HEK293 cells; HEK-293 NF-kB luciferase reporter, luminescence; inhibition, % at 3 µM; 0.21% of 62,000 active; AID 465;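 active = inhibition above the mean of all tested compounds plus 3 SD, cut at about 40% in these data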;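 note: 0% = stimulated DMSO wells and 100% = 10 µM reference inhibitor 5653914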
#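 Reagent: PMA plus ionomycin mix as NF-kB-activating stimulus. Assay system: NF-kB luciferase reporter HEK-293 cells. Technique: luminescence from luciferase substrate reagent. Incubation: 1 h compound pre-incubation, 16 h PMA/ionomycin at 37 °C. Benchmarks: DMSO only as uninhibited control, 10 µM reference inhibitor as full inhibition. Repeats: tested once.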
# SKBR3 24h inh = SK-BR-3 proliferation inhibitors. SK-BR-3 viability, CellTiter-Glo ATP luminescence, 24 h; active compounds read low. viability, % at 10 µM. 0.47% of 41,000 active;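 active = viability at or below the median of all test compounds minus 3 SD, in both replicates if run twice, cut at about 45% in these data; inconclusive = duplicate replicates that disagree with each other; inactive = viability above that cutoff in every replicate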;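 note: 100% = median untreated cell wells and 0% = median positive control drug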
# Her2 expr inh = lowers expression of human Her2 kinase; P04626; SKBR-3 HER2 protein level, AlphaScreen, 18-24 h; active compounds read low; HER2 level % of control, % at 10 µM; 0.69% of 65,000 active;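 active = HER2 level under 5% of the carrier-only control; inconclusive = no clear call, values can overlap the other calls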;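 note: 100% = DMSO carrier and 0% = 500 nM PU-H71 HSP90 inhibitor; lower value means stronger loss of Her2 protein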
# Jurkat viability = reduces viability or proliferation of Jurkat cells | Jurkat E6.1 viability, ATP luminescence, 48 h | 1.2% of 56,000 active | inhibition, % at 4 µM;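 active = inhibition above the mean inhibition of all tested compounds plus 3 SD, cut at about 28% in these data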
# The depositor's hits bear a star; u = inconclusive; x = no result given.
SMILES,HEK293 NFkB inh,SKBR3 24h inh,Her2 expr inh,Jurkat viability
O=c1c2ccccc2cnn1-c1nc2ccccc2s1,77*,x,97,2
CC(=O)c1cccc(-n2nnnc2SCC(=O)Nc2cccc(NC(=O)c3ccco3)c2)c1,8,100,73,5
CCCc1nc2oc3c(N4CCNCC4)ncnc3c2c2c1CCCC2,18,71,-15*,0
COC(=O)c1ccc(Cl)c(NS(=O)(=O)c2ccc3c(c2)OCCO3)c1,10,90,x,58*
COc1ccc(C(C(=O)OC(C)CN(C)C)c2ccccc2)cc1 (stereo unspecified),12,x,123,0
Oc1c(C=Nc2cccnc2)sc2ccccc12,x,91,73,x
CCOc1ccc(OC(=O)c2cccnc2)cc1,2,87,105,6
Clc1ccc(-c2nn3c(Cn4cnc5ccccc54)nnc3s2)c(Cl)c1,13,65,89,6
Cn1c(=O)c2c(nc(N3CCOCC3)n2CCSc2nc3ccccc3s2)n(C)c1=O,12,x,109,4
CC1=CC(C)(C)Nc2ccc(OC(=O)c3cccnc3)cc21,44*,x,65,17
Cn1cc(C(=O)NC2CCCCC2)c(=O)c2cc(S(=O)(=O)N3CCCC3)ccc21,0,51,-4.8*,5
COn1c(-n2nc(C)cc2C)nc2ccccc2c1=O,16,90,91,-1
CCCCCn1c(SCC#N)nc2cc(C(=O)NC3CCCCC3)ccc2c1=O,16,46,-20*,12
CCc1nnc(NC(=O)c2ccc(S(=O)(=O)N3CCCCC3C)cc2)s1 (stereo unspecified),3,94,85,-4
Cc1ccc(-n2nc(C)c3c2OC(N)=C(C#N)C3c2ccc(F)cc2)cc1 (stereo unspecified),1,104,-28*,-4
Nc1nnnn1/N=C/C(Br)=C/c1ccccc1,10,180,-20*,84*
CCCC(=O)Nc1nc2ccc(S(=O)(=O)N3CCCCC3)cc2s1,27,x,59,79*
COc1ccccc1N1CCN(c2nc(N)c(C#N)c(CC#N)c2C#N)CC1,15,114,75,x
Cc1c(C#N)c(N)c(C(=O)c2ccccc2)n1Cc1ccccc1,x,97,-32*,x
CCOC(=O)c1sc2nc(NC(=O)c3cccs3)sc2c1C,-4,x,87,-4
Cc1cc(C(=O)N2CCN(c3cccc(Cl)c3)CC2)c(C)o1,11,x,78,75*
CN(C)c1ccccc1C(=O)c1ccccc1N(C)C,12,96,73,88*
C/C(=N\O)C(=O)C(CN1CCCCC1)CN1CCCCC1,9,x,-12*,3
O=C(COc1ccc(-c2nnco2)cc1)N1CCN(S(=O)(=O)c2ccc3ccccc3c2)CC1,16,x,84,5
O=C(Nc1ccc(S(=O)(=O)N2CCc3ccccc32)cc1)c1ccco1,13,x,92,11
SMILES,HEK293 NFkB inh,SKBR3 24h inh,Her2 expr inh,Jurkat viability
O=C(Nc1nc(-c2ccc3c(c2)OCCO3)cs1)c1ccc(S(=O)(=O)N2CCCCC2)cc1,34,x,98,72*
COCc1nnc(NC(=O)c2ccc(S(=O)(=O)N(C)C3CCCCC3)cc2)o1,26,27*,106,10
Cc1cc(C)nc(N2CCC(C(=O)NCCc3ccc(F)cc3)CC2)n1,52*,83,74,4
CNC(=O)c1ccccc1NC(=O)c1cccc(S(=O)(=O)N2CCC(C)CC2)c1,-6,43*,157,3
O=C1CN(C(=O)c2ccccn2)c2ccccc2N1,1,95,100,x
CCOC(=O)C(C)Oc1cccc2c(=O)n(CC(=O)NCc3ccc4c(c3)OCO4)ccc12 (stereo unspecified),34,x,74,87*
COc1cc2c(C#N)c(N3CCN(c4ccccc4OC)CC3)nc(N)c2c(N)n1,15,66,-4.0*,x
COc1ccc(S(=O)(=O)Nc2cc(C(=O)NCCC(C)C)ccc2N2CCOCC2)cc1,11,x,123,-3
Cc1cc(NC(=O)CSc2nc(-c3cccs3)cc(C(F)(F)F)n2)no1,29,92,67,74*
Cc1nn(-c2ccc3nnc(Br)n3n2)c(C)c1Br,-4,101,88,4
O=c1cc(-c2c(F)c(F)c(F)c(F)c2F)oc2c(F)c(F)c(F)c(F)c12,6,34*,x,x
Cc1cc(NS(=O)(=O)c2ccc(NC(=O)Cc3cccs3)cc2)no1,7,97,81,-2
C=C(C)CC1Nc2ccccc2NC1CC(=C)C (stereo unspecified),1,x,133,-2
CC(C)(C)C(=O)NC1CCN(S(=O)(=O)c2cccc(C(F)(F)F)c2)CC1,13,23*,72,8
O=C(Cn1cnc2c(nnn2Cc2ccc(F)cc2)c1=O)N1CCCc2ccccc21,2,x,168,-5
C=CCn1c(=O)/c(=C/c2ccc(O)cc2)s/c1=C(/C#N)c1nnc2n1CCCCC2,16,x,94,-2
CCOc1cc(N2CCOCC2)c(OCC)cc1NC(=O)c1cc(-c2ccco2)nc2ccccc12,26,44*,23,x
CN(C)S(=O)(=O)c1ccc(C(=O)Oc2ccccc2)cc1,6,94,118,3
CC1CCN(S(=O)(=O)c2ccc(Cl)cc2)CC1,16,x,170,9
O=C(NCc1ccccn1)C1CCN(S(=O)(=O)c2cnc[nH]2)CC1,21,x,138,-4
CCC(C)Nc1nc2c(c(=O)n(C)c(=O)n2C)n1Cc1ccc(Cl)cc1 (stereo unspecified),1,x,85,3
Cc1cc(C)n(-c2nc3ccccc3c(=O)n2OCC(=O)N(C)C)n1,2,113,96,0
O=C(Nc1cccc(Cl)c1)Nc1ccc2c(c1)OCO2,-33,93,110,-3
CCCn1c(NC(=O)c2cccc(S(=O)(=O)N3CCCC3)c2)nc2ccccc21,32,x,-3.3*,44*
Cc1ccnc(NC(=O)CCCOc2cc(=O)n(C)c3ccccc23)c1,7,x,17,89*
SMILES,HEK293 NFkB inh,SKBR3 24h inh,Her2 expr inh,Jurkat viability
Cc1ccc2c(c1)c1c3n2CCN(C(=O)CN2CCN(C)CC2)C3CCC1 (stereo unspecified),10,89,75,6
O=C(c1cc(-c2ccc(O)cc2)on1)N1CCc2ccccc2C1,-5,x,98,45*
CCN(Cc1ccccc1)S(=O)(=O)c1ccc(C(=O)Nc2nnc(C3CC3)o2)cc1,3,x,81,101*
CCCCn1c(SCC(=O)c2ccccc2)nc2c1c(=O)[nH]c(=O)n2C,16,x,99,2
CCOc1ccc(C(=O)CCN2CCCCCC2)cc1,3,106,99,2
C/C(=C(\C#N)C(=O)NC1CCCCC1)N(C)C,12,x,112,3
